Series [1] can be described thus: Stability in presence of 20% fetal calf serum. Format: ADME. To be noted: cattle. Put shortly:
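Compound incubated in RPMI medium containing 20% fetal calf serum at 37 °C for up to 2 days. Incubation stopped with ethanol, mixture chilled to 4 °C and centrifuged, and clear supernatant analysed by RP-HPLC. Half-life from least-squares linear regression of log[I] versus time, using at least five points.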

Series [2] addresses Human immunodeficiency virus type 1 protease (Human immunodeficiency virus 1, UniProt Q72874, V82A). Nature of the series: Inhibition of dimerization of HIV1 protease V82A mutant. Put shortly:
(§1)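 Recombinant HIV-1 protease (wild-type or mutant) assayed fluorometrically with substrate DABCYL-γ-abu-Ser-Gln-Asn-Tyr-Pro-Ile-Val-Gln-EDANS (emission 490 nm). Conditions: 100 mM sodium acetate, 1 mM EDTA, 1 M NaCl, pH 4.7, 30 °C, 3% v/v DMSO final. Typically 7.5 nM enzyme and 5.2 µM substrate.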

In series [3] the target is T1, Human immunodeficiency virus type 1 protease (Human immunodeficiency virus 1, UniProt Q72874). Nature of the series: Inhibition of dimerization of HIV1 protease ANAM-11 mutant. Put shortly: as §1
The target of series [4] is T1, Human immunodeficiency virus type 1 protease. Nature of the series: Inhibition of wild type HIV1 protease dimerization. Put shortly:
as §1

For series [5] the target is unchanged. Nature of the series: Inhibition of dimerization of HIV1 protease […] mutant. Put shortly: as §1
Series [6] addresses Human immunodeficiency virus type 1 protease (Human immunodeficiency virus 1, UniProt Q72874, D30N). Nature of the series: Inhibition of dimerization of HIV1 protease D30N mutant. Put shortly:
as §1

The target in series [7] is T1, Human immunodeficiency virus type 1 protease. Nature of the series: Inhibition of dimerization of HIV1 protease MDR-HM mutant. Put shortly:
as §1

Series [8] deals with Human immunodeficiency virus type 1 protease (Human immunodeficiency virus 1, UniProt Q72874, G48V/L90M). Nature of the series: Inhibition of dimerization of HIV1 protease G48V/L90M mutant. Put shortly:
as §1

The target in series [9] is Human immunodeficiency virus type 1 protease (Human immunodeficiency virus 1) (UniProt Q72874). Nature of the series: Inhibition of wild type HIV1 protease dimerization at 5 uM.
Series [10] shares this target. Nature of the series: Inhibition of wild type HIV1 protease at 5 uM. Put shortly:
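Recombinant wild-type HIV-1 protease (7.5 nM) was run with fluorogenic substrate DABCYL-γ-abu-Ser-Gln-Asn-Tyr-Pro-Ile-Val-Gln-EDANS (5.2 µM) in 100 mM sodium acetate, 1 mM EDTA, 1 M NaCl, pH 4.7, 30 °C. DMSO was kept at 3% v/v final. Emission was read at 490 nm. Percent inhibition was measured at 5 µM compound.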

In series [11] the target is T1, Human immunodeficiency virus type 1 protease. Nature of the series: Inhibition of wild type HIV1 protease. Put shortly: as §1

On to `COC(=O)[C@@H](NC(=O)[C@H](CC(C)C)NC(=O)[C@@H](NC(=O)CCCOc1ccc2ccc(OCCCC(=O)N[C@H](C(=O)Nc3cccn(CC(N)=O)c3=O)C(C)C)cc2c1)C(C)C)C(C)C`, for which the half-life (usually how long it takes for the measured level to halve) in series [1] is 41 h.
On to `COC(=O)[C@@H](NC(=O)[C@H](CC(C)C)NC(=O)[C@@H](NC(=O)CCCOc1ccc2ccc(OCCCC(=O)N[C@H](C(=O)N[C@@H](CC(C)C)C(=O)N[C@H](C(=O)OC)C(C)C)C(C)C)cc2c1)C(C)C)C(C)C`, for which the half-life in [1] was 28 h.
For `COC(=O)[C@@H](NC(=O)[C@@H](CC(C)C)NC(=O)[C@@H](NC(=O)CCCOc1ccc2ccc(OCCCC(=O)NC(C(=O)Nc3cccn(CC(N)=O)c3=O)C(C)C)cc2c1)C(C)C)C(C)C` (some centres undefined), the Ki (usually the equilibrium dissociation constant of an inhibitor or competing ligand from its target) came out at 240 nM in series [2]; 200 nM in series [3]; 400 nM in series [4]; 100 nM in series [5]; 500 nM in series [6]; 4800 nM in series [7]. In series [8], this molecule came in with a Ki of 500 nM.
Turning to `COC(=O)[C@@H](NC(=O)[C@H](CC(C)C)NC(=O)[C@@H](NC(=O)CCCOc1ccc2ccc(OCCCC(=O)N[C@H](C(=O)NNC(=O)c3cc(NC(C)=O)ccc3OC)C(C)C)cc2c1)C(C)C)C(C)C`, the affinity in series [4], expressed as Ki, was 200 nM.
For the molecule `COC(=O)[C@@H](NC(=O)[C@H](CC(C)C)NC(=O)[C@@H](NC(=O)CCCOc1ccc2ccc(OCCCC(=O)NNC(=O)c3cc(N)ccc3OC)cc2c1)C(C)C)C(C)C`, the inhibition in series [9] and in series [10] was 28% each time.
As for `CC[C@H](C)[C@H](NC(=O)Cn1c(C)ccc(NC(=O)CCCOc2ccc3ccc(OCCCC(=O)N[C@H](C(=O)N[C@H](CC(C)C)C(=O)N[C@H](C(=O)OC)C(C)C)C(C)C)cc3c2)c1=O)C(=O)N[C@H](C(N)=O)[C@@H](C)O`, the Ki in [11] is 9700 nM.
For `COC(=O)[C@@H](NC(=O)[C@@H](CC(C)C)NC(=O)[C@@H](NC(=O)CCCOc1ccc2ccc(OCCCC(=O)Nc3ccc(C)n(CC(=O)Nc4ccc(C)n(CC(=O)OC(C)(C)C)c4=O)c3=O)cc2c1)C(C)C)C(C)C`, the Ki in [11] was found to be 8400 nM.

(Values after ChEMBL document CHEMBL1137412, “Molecular tongs containing amino acid mimetic fragments: new inhibitors of wild-type and mutated HIV-1 protease dimerization” (J Med Chem, 2006).)
